ChEMBL document CHEMBL4765491, “Discovery of Potent and Selective Methylenephosphonic Acid CD73 Inhibitors” (J Med Chem, 2021)

Key:
5'-nucleotidase = 5'-nucleotidase (Homo sapiens, UniProt P21589); assay: Inhibition of human CD73 expressed in CHO cells incubated for 60 mins before addition of AMP and further incubated for 60 mins by colorimetric assay; type: cell-based
Outline: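 Thawed stable CD73-CHO cells in HEPES pH 7.4 saline buffer with 0.1% glucose, 1500 cells/well. Preincubated 60 min at 37 °C with 16-point 1:3 compound dilutions (final 100–0 or 0.1–0 μM; 10 or 2% DMSO). 25 μM AMP then added, 60 min at 37 °C/5% CO2. Supernatant phosphate measured with PiColorLock Gold. Activity normalized to DMSO and no-cell wells. IC50 from a four-parameter fit.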

[1] = Half life in Sprague-Dawley rat at 0.25 to 0.5 mg/kg, iv measured up to 24 hrs by LC-MS/MS analysis; type: ADME, organism-based; conditions: in vivo, dose 0.25-0.5 mg/kg
Outline: (§1)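 Male SD rats (0.27–0.30 kg), acclimated. Single IV bolus via femoral vein at 0.25 or 0.5 mg/kg in 31.6% DMA/36.8% ethanol/31.6% PEG. Jugular blood at predose, 5, 15, 30 min, 1, 2, 4, 6, 8, 24 h, collected into K2-EDTA; plasma spun at 4 °C, stored −80 °C until analysis.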

[2] = Clearance in Sprague-Dawley rat at 0.25 to 0.5 mg/kg, iv measured up to 24 hrs by LC-MS/MS analysis; type: ADME, organism-based; conditions: in vivo, dose 0.25-0.5 mg/kg; outline: as §1

Sequence of 5'-nucleotidase (P21589 whole entry): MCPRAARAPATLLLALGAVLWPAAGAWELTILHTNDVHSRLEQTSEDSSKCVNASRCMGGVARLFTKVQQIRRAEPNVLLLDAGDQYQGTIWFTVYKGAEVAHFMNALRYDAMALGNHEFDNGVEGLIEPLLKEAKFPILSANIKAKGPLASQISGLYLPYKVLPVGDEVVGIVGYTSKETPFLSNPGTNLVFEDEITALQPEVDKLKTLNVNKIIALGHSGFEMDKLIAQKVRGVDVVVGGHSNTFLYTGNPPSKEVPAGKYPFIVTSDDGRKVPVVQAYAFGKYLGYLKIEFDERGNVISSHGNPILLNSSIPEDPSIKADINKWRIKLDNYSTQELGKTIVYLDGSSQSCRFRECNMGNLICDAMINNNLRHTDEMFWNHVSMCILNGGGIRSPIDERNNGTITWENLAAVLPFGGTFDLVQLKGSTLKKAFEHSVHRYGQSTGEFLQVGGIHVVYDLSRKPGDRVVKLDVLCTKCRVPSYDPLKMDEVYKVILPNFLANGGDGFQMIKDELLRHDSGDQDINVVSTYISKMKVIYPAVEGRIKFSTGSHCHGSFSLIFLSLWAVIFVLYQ

Structure (SMILES)	IC50 (5'-nucleotidase) [nM]	half-life [1] [h]	clearance [2] [mL/min/kg]
O=C(O)C(OC[C@H]1O[C@@H](n2cnc3c(NCc4ccccc4)nc(Cl)nc32)[C@H](O)[C@@H]1O)P(=O)(O)O (stereo partly specified)	110		
O=P(O)(O)COC[C@H]1O[C@@H](n2cnc3c(NCC4CCCC4)nc(Cl)nc32)[C@H](O)[C@@H]1O	124		
C[C@H](Nc1nc(Cl)nc2c1cnn2[C@@H]1O[C@H](COCP(=O)(O)O)[C@@H](O)[C@H]1O)c1ccc(F)cc1		4.5	0.333
C[C@H](Nc1cc(Cl)nc2c1cnn2[C@@H]1O[C@H](COCP(=O)(O)O)[C@@H](O)[C@H]1O)c1ccc(F)cc1		4	0.3
Cn1cc(CNc2nc(Cl)nc3c2ncn3[C@@H]2O[C@H](COCP(=O)(O)O)[C@@H](O)[C@H]2O)cn1	201		
O=P(O)(O)COC[C@H]1O[C@@H](n2cnc3c(NCCc4ccccc4)nc(Cl)nc32)[C@H](O)[C@@H]1O	105		
O=P(O)(O)COC[C@H]1O[C@@H](n2cnc3c(NC4CCCC4)nc(COC4CCNC4)nc32)[C@H](O)[C@@H]1O (stereo partly specified)	> 10000		
O=P(O)(O)COC[C@H]1O[C@@H](n2cnc3c(NC4CCCC4)nc(-c4ccccc4)nc32)[C@H](O)[C@@H]1O	245		
O=P(O)(O)COC[C@H]1O[C@@H](n2cnc3c(NCCc4ccccc4F)nc(Cl)nc32)[C@H](O)[C@@H]1O	121		
O=P(O)(O)CCCOC[C@H]1O[C@@H](n2cnc3c(NCc4ccccc4)nc(Cl)nc32)[C@H](O)[C@@H]1O	> 10000		
O=P(O)(O)CCOC[C@H]1O[C@@H](n2cnc3c(NCc4ccccc4)nc(Cl)nc32)[C@H](O)[C@@H]1O	> 10000		
O=P(O)(O)OP(=O)(O)OC[C@H]1O[C@@H](n2cnc3c(NCc4ccccc4)nc(Cl)nc32)[C@H](O)[C@@H]1O	0.4		
Cc1ccccc1-c1nc(NC2CCCC2)c2ncn([C@@H]3O[C@H](COCP(=O)(O)O)[C@@H](O)[C@H]3O)c2n1	3500		
O=P(O)(O)COC[C@H]1O[C@@H](n2cnc3c(NCc4ccccn4)nc(Cl)nc32)[C@H](O)[C@@H]1O	382		
O=P(O)(O)COC[C@H]1O[C@@H](n2cnc3c(NC4CC4)nc(Cl)nc32)[C@H](O)[C@@H]1O	588		
COc1ccccc1CCNc1nc(Cl)nc2c1ncn2[C@@H]1O[C@H](COCP(=O)(O)O)[C@@H](O)[C@H]1O	173		
C[C@@H](Nc1nc(Cl)nc2c1ncn2[C@@H]1O[C@H](COCP(=O)(O)O)[C@@H](O)[C@H]1O)c1ccccc1	156		
C[C@H](Nc1nc(Cl)nc2c1cnn2[C@@H]1O[C@H](COCP(=O)(O)O)[C@@H](O)[C@H]1O)c1ccccc1		2.4	0.517
COCc1nc(NC2CCCC2)c2ncn([C@@H]3O[C@H](COCP(=O)(O)O)[C@@H](O)[C@H]3O)c2n1	118		
O=C(O)C(OC[C@H]1O[C@@H](n2cnc3c(NCc4ccccc4)nc(Cl)nc32)[C@H](O)[C@@H]1O)C(=O)O	1000		
O=P(O)(O)COC[C@H]1O[C@@H](n2cnc3c(N4CCOCC4)nc(Cl)nc32)[C@H](O)[C@@H]1O	148		
CC(C)Nc1nc(Cl)nc2c1ncn2[C@@H]1O[C@H](COCP(=O)(O)O)[C@@H](O)[C@H]1O	192		
Cn1cnnc1CNc1nc(Cl)nc2c1ncn2[C@@H]1O[C@H](COCP(=O)(O)O)[C@@H](O)[C@H]1O	3200		

The remaining compounds from weak to strong by IC50 (5'-nucleotidase), led by results:

IC50 (5'-nucleotidase) [nM]	half-life [1] [h]	clearance [2] [mL/min/kg]	Structure (SMILES)
84			O=P(O)(O)COC[C@H]1O[C@@H](n2cnc3c(N[C@@H]4CCOC4)nc(Cl)nc32)[C@H](O)[C@@H]1O
83			O=P(O)(O)COC[C@H]1O[C@@H](n2cnc3c(NC4CCC4)nc(Cl)nc32)[C@H](O)[C@@H]1O
65	1.2	2.33	C[C@H](Nc1nc(Cl)nc2c1ncn2[C@@H]1O[C@H](COCP(=O)(O)O)[C@@H](O)[C@H]1O)c1ccccc1
58			O=P(O)(O)COC[C@H]1O[C@@H](n2cnc3c(NCc4ccccc4)nc(Cl)nc32)[C@H](O)[C@@H]1O
46			CN(Cc1ccccc1Cl)c1nc(Cl)nc2c1ncn2[C@@H]1O[C@H](COCP(=O)(O)O)[C@@H](O)[C@H]1O
46			O=P(O)(O)COC[C@H]1O[C@@H](n2cnc3c(NCc4ccccc4Cl)nc(Cl)nc32)[C@H](O)[C@@H]1O
45			O=P(O)(O)COC[C@H]1O[C@@H](n2cnc3c(N4CCCC4)nc(Cl)nc32)[C@H](O)[C@@H]1O
33			O=P(O)(O)COC[C@H]1O[C@@H](n2cnc3c(NC4CCCC4)cc(Cl)nc32)[C@H](O)[C@@H]1O
26	0.97	6.17	O=P(O)(O)COC[C@H]1O[C@@H](n2cnc3c(NC4CCCC4)nc(Cl)nc32)[C@H](O)[C@@H]1O
13			O=P(O)(O)COC[C@H]1O[C@@H](n2cnc3c(NC4CCCC4)nc(COc4ccccc4)nc32)[C@H](O)[C@@H]1O
4.5			O=P(O)(O)COC[C@H]1O[C@@H](n2ncc3c(NC4CCCC4)cc(Cl)nc32)[C@H](O)[C@@H]1O
